Test results as given in ChEMBL document CHEMBL4513216, “Probing the Open Global Health Chemical Diversity Library for Multistage-Active Starting Points for Next-Generation Antimalarials” (ACS Infect Dis, 2020).

Test: Toxicity liver stage against HepG2, at 10uM
Assay type: cell-based
Design: test concentration 10 uM, cell line HepG2-A16-CD81EGFP
Details: human, HepG2-A16-CD81EGFP cells; read-out: INHIBITION
Summary of the method: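 Uninfected HepG2-A16-CD81EGFP cells, 3 × 10^3 per well, 1536-well, plated on prespotted compound at 10 μM final, parasite-free screening media added to match infected plates; puromycin 10 μM positive, DMSO 0.5% negative; run in parallel with 48 h PbLuc assay at 37 °C, 5% CO2; viability by CellTiter-Glo luminescence, normalized to controls.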

Row | SMILES | cytotoxicity at 10 µM [%]
1 | N#Cc1ccc(CN2CCC(CCc3ccc(O)cc3)CC2)cc1 | 38.8
2 | CCOCc1nc(N2CCCC2)sc1C(=O)NCCC(=O)OCC | -3.66
3 | O=C1CCNc2ncc(-c3cccc(Cl)c3)cc2CN1C1CC1 | 8.55
4 | CC(C)CCc1cc(C(=O)O)nc2[nH]c(=O)[nH]c(=O)c12 | 4.31
5 | COc1cc2nc(C)n(CC(=O)NCCN(C)C)c(=O)c2cc1OC | -7.18
6 | O=C(Cc1csc(-c2ccccc2F)n1)NCc1ccc(C(=O)O)cc1 | -3.85
7 | COC(=O)Nc1nc2c(s1)CN(C(=O)NCc1cccs1)CC2 | 3.89
8 | CC(C)C(=O)N1CCN(c2cc(N(C)C)cnn2)CC1 | -6.45
9 | CO[C@H]1CCN(C(=O)c2cc(C)on2)C[C@@H]1Cc1ccccc1 | 4.06
10 | Cc1nnc(C[C@@H]2COC[C@H]3CN(C(=O)c4ccco4)C[C@@H]23)o1 | -8.75
11 | CCC(C)N1CCc2nc(N3CCCC3)nc(NC(C)C)c2C1 (stereo unspecified) | 8.53
12 | O=C(NC1CC1)[C@H]1C[C@H]2OCC[C@H]2N(Cc2ccco2)C1 | 8.88
13 | Cn1c(=O)n(C)c2cc(NS(=O)(=O)Cc3ccccc3)ccc21 | -4.62
14 | CC(C)c1noc(-c2ccc(-n3cnc(C(=O)O)c3)nc2)n1 | -2.06
15 | COc1ccc(-c2nnsc2C(=O)N2CCN(C(C)=O)CC2)cc1 | -0.145
16 | COc1cc(C2SCC(=O)Nc3[nH]ncc32)c(OC)c2c1OCO2 (stereo unspecified) | 6.63
17 | Cc1ccncc1CN1CCOCC1c1[nH]ncc1C (stereo unspecified) | 1.78
18 | CCC(=O)N1CCCCC[C@@H]2[C@@H]1[C@H](c1cccc(F)c1)CN2C | 8.63
19 | Cn1cc(CN2CCCC(n3c(=O)oc4ccccc43)C2)cn1 (stereo unspecified) | -0.18
20 | CCOCCCNS(=O)(=O)c1ccc2c(c1)NC(=O)C(C)O2 (stereo unspecified) | -3.57
21 | O=C(O)c1ccccc1-c1ccc(Cn2c(=O)cc[nH]c2=O)cc1 | 5.64
22 | NCC(=O)N1CCCC(O)(CN2CCN(c3ccccc3)CC2)CC1 (stereo unspecified) | -7.58
23 | Cc1cc(N2CCC(Cc3cnccn3)C2)ncn1 (stereo unspecified) | -3.24

Row | SMILES | cytotoxicity at 10 µM [%]
24 | Cc1ccc(CN2CCc3nc(C(C)C)nc(O)c3CC2)s1 | 0.913
25 | CNc1cncc(C2CCCN2C(=O)c2ccc3nc(C)[nH]c3c2)n1 (stereo unspecified) | -8.94
26 | O=C(N[C@@H]1CN(Cc2ccc(F)c(F)c2)C[C@H]1O)c1cscn1 | -3.78
27 | CC(CCc1cccn1C)NC(=O)Nc1cccn(C)c1=O (stereo unspecified) | 3.14
28 | Cn1c(N)nnc1SC1CCCN(c2ccccc2)C1=O (stereo unspecified) | 0.296
29 | CC(C)c1nc(NS(=O)(=O)c2ccccc2Cl)no1 | 10
30 | Cc1ccc(-c2ncc(CN3CCN(C(=O)N(C)C)CC3)s2)o1 | -3.25
31 | Cc1ccccc1NC(=O)CCNC(=O)c1ccoc1 | -0.714
32 | CCc1nnc(NC(=O)NCCN(C)C(=O)OC(C)(C)C)s1 | -1.6
33 | CCOc1cc(NC(=O)N2CCOC3(CCC3)C2)ccc1C | -0.535
34 | CCOC1CCN(C(=O)NCc2cccc(-n3cccn3)c2)CC1 | 0.944
35 | CCOCC(=O)Nc1ccc(N2CCSCC2)cc1C | 9.53
36 | COc1cccc(CNc2nc(N3CCOCC3)ns2)c1OC | -2.76
37 | CCC1CCCCN1CCc1ccncc1 (stereo unspecified) | 2.4
38 | Cc1cc(Nc2ccc3c(c2)CC(=O)N3)nc(C(C)C)n1 | 3.67
39 | COC1CCN(CC(=O)NCc2ccc(OCC(N)=O)cc2)CC1 | -0.094
40 | O=C(CNC1(c2ccc(Cl)cc2)CCOCC1)NC1CCCC1 | 2.32
41 | COC(=O)c1cc(OC)ccc1NCC(=O)NCC(=O)N1CCCC1 | 0.431
42 | Cc1nc(CN(C)Cc2cc3c(cc2OC(F)F)OCO3)cs1 | 8.68
43 | COC(=O)CCNC(=O)c1nnn(-c2ccc(F)cc2)c1C1CC1 | -12.1
44 | O=C(NCc1ccncc1)N(Cc1ccc(F)cc1F)C1CC1 | 3.9
45 | CC(C(=O)Nc1ccnn1C(C)C)N1CCc2nn(C)c(=O)cc2C1 (stereo unspecified) | 3.95
46 | Cc1noc(CN(Cc2cccc(C#N)c2)Cc2cccs2)n1 | 3.8

Row | SMILES | cytotoxicity at 10 µM [%]
47 | CCc1noc(C(C)N2CCN(CC(=O)N3CCOCC3)CC2)n1 (stereo unspecified) | 6.01
48 | CNC(=O)c1cccc(CCNc2ccccn2)c1 | 1.68
49 | COCc1nc(CNC2CCCc3c2cnn3C(C)(C)C)cs1 (stereo unspecified) | -1.62
50 | COCC(C)(CCO)NC(=O)Nc1c(F)cccc1Br (stereo unspecified) | 3.79
51 | CCn1nc2c(cc1=O)CN(CCOc1ccccc1C#N)CC2 | 19.2
52 | O=S(=O)(NCCc1nnc2ccccn12)c1cccnc1 | 1.9
53 | COc1cc(C(=O)NCCc2cccc(C)c2)on1 | 0.572
54 | N#Cc1cc(F)c(NCCCOCC2CCOC2)c(F)c1 (stereo unspecified) | 6.43
55 | COCC(NC(=O)NCc1sccc1C)c1ccco1 (stereo unspecified) | -3.25
56 | CC(C)(C)NC(=O)CNc1ccc(C#N)c(C(F)(F)F)c1 | -1.28
57 | Cc1cc(N2CCC(N(C)C(=O)c3ccccc3)CC2)nc(C)n1 | -4.69
58 | CN(C)C(CNC(=O)c1cccc(-n2cnnn2)c1)c1ccccc1Cl (stereo unspecified) | -6.08
59 | O=C(NCC1Cn2nnc(-c3ccsc3)c2CO1)N1CCCC1 (stereo unspecified) | -110
60 | COCC(=O)N1CC[C@@H]2O[C@H](COCc3csc(C)n3)CC[C@@H]21 | -85.8
61 | O=C(N1CCCC1)N1CCCC2(CCN(c3ccsc3)C2=O)C1 (stereo unspecified) | -74.1
62 | O=C(O)c1cnc(-c2cccc3c2CCNC3)c(Cl)c1 | 8.97
63 | Nc1ccc(-c2cc(O)cc(CCC3CCCCN3)c2)cn1 (stereo unspecified) | -9.66
64 | CN(C)Cc1nnc(C2CCN(c3ncccc3Cl)CC2)n1C1CC1 | -2.57
65 | COCCN(Cc1cnn(C)c1)C(=O)C1CCCN(C2CCOCC2)C1 (stereo unspecified) | 4.76
66 | CN(Cc1cc(-c2cccnc2)no1)C(=O)[C@@H]1CSCN1C | 0.66
67 | CN(C)C(=O)N1CC[C@@H](c2ccc3ccccc3c2)[C@H](O)C1 | -5.81
68 | Cc1ccccc1[C@@H]1CN(Cc2c(C)noc2C)C[C@H]1C(=O)O | -7.74
69 | COC(=O)[C@@H]1CCCN1C(=O)c1cn(CCCc2ccccc2)nn1 | 3.15

Row | SMILES | cytotoxicity at 10 µM [%]
70 | CN1CC2(CCCN(Cc3nnc(-c4ccco4)o3)CC2)OC1=O (stereo unspecified) | -6.12
71 | Cc1noc(CN(C)C(=O)c2n[nH]c(N)c2-c2ccccc2)n1 | -2.14
72 | NC(=O)C1CCN(CC(=O)N(Cc2ccccc2)Cc2nccs2)CC1 | -5.08
73 | Cc1cccc(CN(C(=O)CCn2cncn2)C(C)C)c1 | 8.32
74 | COc1cccc2ncn(C(C)Cn3cccn3)c(=O)c12 (stereo unspecified) | 1.37
75 | Cc1occc1C(=O)N1CCC2(CCCN(CC3CC3)C2=O)C1 (stereo unspecified) | -4.58
76 | CSc1ncc(C(=O)NCc2cc3n(n2)CCCN(CC(C)C)C3)cn1 | 5.89
77 | Cc1c[nH]c(CN2CC[C@@]3(O)CCN(C(=O)C4CCC4)C[C@H]3C2)n1 | 1.27
78 | Cc1ccccc1CN(CCN(C)C)Cc1ccccc1C(=O)O | -1.97
79 | O=c1[nH]c(COc2ccccc2Cl)nc2c1CCNC2 | 1.97
80 | CCCOC1CCCN(C(=O)c2cnc(-c3csc(C)n3)nc2O)C1 (stereo unspecified) | -1.97
81 | COc1cccc(CN2CCCC(Nc3cccc(F)c3)C2)c1O (stereo unspecified) | -10.2
82 | CCn1ncnc1C(NC(=O)CC1CCN(C(C)C)CC1)C1CC1 (stereo unspecified) | 8.6
83 | CCOCCNc1nc(C2CCCC2)nc2c1cnn2C | -11
84 | Cn1ccnc1CN1CCN(Cc2ccc(C#N)cc2)CC1 | -10.3
85 | NC(=O)C1CN(C(=O)Nc2ccccc2SC2CCCC2)CCO1 (stereo unspecified) | -5.15
86 | Cc1cnn(C2CCCN(C(=O)CCc3cnn(C)c3)C2)c1 (stereo unspecified) | -11.1
87 | NC(=O)c1cccc(CN2CCc3c(ncn3C3CC3)C2)c1 | -4.6
88 | CCN(CC)CC(=O)N1CCN(c2nc(C)cc(OC)n2)CC1 | -10.4
89 | NC(=O)Cn1cc(NC(=O)N2CCCCCC2)cn1 | -11.8
90 | Cc1cnn(CC2CCCN2Cc2ncc(-c3ccc(F)cc3)o2)c1 (stereo unspecified) | -17.6
91 | O=C(c1cccc2c1OCCO2)N1CCCC1c1noc(C2CC2)n1 (stereo unspecified) | -14.5
92 | CCC(O)CN1CCN(C(=O)c2ccn(-c3ccccc3)n2)CC1 (stereo unspecified) | -9.33

Row | SMILES | cytotoxicity at 10 µM [%]
93 | O=C(NCCc1ccccn1)C1CC(=O)N(CC(F)(F)F)C1 (stereo unspecified) | -25.2
94 | Cc1ccc(CC(=O)N2CCN(c3nccs3)CC2)s1 | -13
95 | CCOCC(O)CN1CCN(C(=O)C2CCCCC2)CC1 (stereo unspecified) | -21.5
96 | Cc1cnc(CN(C)C2CCN(CCc3cnn(C)c3)C2)o1 (stereo unspecified) | 5.44
97 | COC(CNC(=O)N1CCC(n2cncn2)CC1)c1ccccc1 (stereo unspecified) | 4.33
98 | CCc1nc(CN(C)C2CCN(Cc3ccc(C#N)cc3F)C2)no1 (stereo unspecified) | -7.12
99 | O=C(O)[C@]12CCCN(Cc3ccccc3)C[C@H]1CN(c1ncccn1)C2 | -8.33
100 | O=C(NCc1cccs1)[C@]12COC[C@H]1CN(c1ncccn1)C2 | 11.6
101 | CC(=O)NC1CCN(c2ccnc(C3CCNCC3)c2)CC1 | -6.15
102 | COCCO[C@@H]1CCN(C(=O)c2ccc(C)o2)[C@@H]1Cc1cccnc1 | -12.2
103 | O=S(=O)(c1cccs1)N1CC[C@H]2[C@H]1CCN2CC1CC1 | 2.94
104 | COCC1COCCC12CCN(CCc1ccccc1)CC2 (stereo unspecified) | -26
105 | Cc1ccc(N2C[C@@H]3CN(Cc4ccoc4)CCO[C@@H]3C2)nn1 | -12.8
106 | CCN1CCCC12CCCN(c1ncccn1)C2 (stereo unspecified) | 0.113
107 | CC(C)N1CCc2c(c(COc3cncnc3)nn2CC2CC2)C1 | 1.7
108 | Cc1ccc(C(CCNCCN(C)C)C2CCOC(C)(C)C2)cc1 (stereo unspecified) | 3.46
109 | CCCNc1ncc(CN2C[C@@H]3CC[C@H]2CN(C2CCOCC2)C3)cn1 | -7.84
110 | CN(C)c1ncc(C(=O)N2C[C@H]3CC(Oc4ccccc4)C[C@H]3C2)cn1 (stereo partly specified) | 2.54
111 | Cc1cccc(S(=O)(=O)N2C[C@@H]3C[C@H](C(=O)NCC4CC4)[C@H](C2)O3)c1 | -2.35
